According to ChEMBL document CHEMBL1909611, “Identification and SAR of selective inducible nitric oxide synthase (iNOS) dimerization inhibitors” (Bioorg Med Chem Lett, 2011):
Active and inactive are the calls of the source. The rule behind the calls is not given here.

Columns and labels:
[1] = biological target: T1, Nitric oxide synthase, inducible (Homo sapiens, UniProt P35228); assay: Inhibition of human iNOS
Nitric oxide synthase 1 [2] = biological target: T2, Nitric oxide synthase 1 (Homo sapiens, UniProt P29475); assay: Inhibition of human nNOS expressed in HEK293 cells assessed as inhibition ionomycin-induced nitric oxide production incubated for 24 hrs measured after 18 hrs of ionomycin challenge by 2,3-diaminonaphthalene assay; format: cell-based
T2 sequence (P29475 whole entry): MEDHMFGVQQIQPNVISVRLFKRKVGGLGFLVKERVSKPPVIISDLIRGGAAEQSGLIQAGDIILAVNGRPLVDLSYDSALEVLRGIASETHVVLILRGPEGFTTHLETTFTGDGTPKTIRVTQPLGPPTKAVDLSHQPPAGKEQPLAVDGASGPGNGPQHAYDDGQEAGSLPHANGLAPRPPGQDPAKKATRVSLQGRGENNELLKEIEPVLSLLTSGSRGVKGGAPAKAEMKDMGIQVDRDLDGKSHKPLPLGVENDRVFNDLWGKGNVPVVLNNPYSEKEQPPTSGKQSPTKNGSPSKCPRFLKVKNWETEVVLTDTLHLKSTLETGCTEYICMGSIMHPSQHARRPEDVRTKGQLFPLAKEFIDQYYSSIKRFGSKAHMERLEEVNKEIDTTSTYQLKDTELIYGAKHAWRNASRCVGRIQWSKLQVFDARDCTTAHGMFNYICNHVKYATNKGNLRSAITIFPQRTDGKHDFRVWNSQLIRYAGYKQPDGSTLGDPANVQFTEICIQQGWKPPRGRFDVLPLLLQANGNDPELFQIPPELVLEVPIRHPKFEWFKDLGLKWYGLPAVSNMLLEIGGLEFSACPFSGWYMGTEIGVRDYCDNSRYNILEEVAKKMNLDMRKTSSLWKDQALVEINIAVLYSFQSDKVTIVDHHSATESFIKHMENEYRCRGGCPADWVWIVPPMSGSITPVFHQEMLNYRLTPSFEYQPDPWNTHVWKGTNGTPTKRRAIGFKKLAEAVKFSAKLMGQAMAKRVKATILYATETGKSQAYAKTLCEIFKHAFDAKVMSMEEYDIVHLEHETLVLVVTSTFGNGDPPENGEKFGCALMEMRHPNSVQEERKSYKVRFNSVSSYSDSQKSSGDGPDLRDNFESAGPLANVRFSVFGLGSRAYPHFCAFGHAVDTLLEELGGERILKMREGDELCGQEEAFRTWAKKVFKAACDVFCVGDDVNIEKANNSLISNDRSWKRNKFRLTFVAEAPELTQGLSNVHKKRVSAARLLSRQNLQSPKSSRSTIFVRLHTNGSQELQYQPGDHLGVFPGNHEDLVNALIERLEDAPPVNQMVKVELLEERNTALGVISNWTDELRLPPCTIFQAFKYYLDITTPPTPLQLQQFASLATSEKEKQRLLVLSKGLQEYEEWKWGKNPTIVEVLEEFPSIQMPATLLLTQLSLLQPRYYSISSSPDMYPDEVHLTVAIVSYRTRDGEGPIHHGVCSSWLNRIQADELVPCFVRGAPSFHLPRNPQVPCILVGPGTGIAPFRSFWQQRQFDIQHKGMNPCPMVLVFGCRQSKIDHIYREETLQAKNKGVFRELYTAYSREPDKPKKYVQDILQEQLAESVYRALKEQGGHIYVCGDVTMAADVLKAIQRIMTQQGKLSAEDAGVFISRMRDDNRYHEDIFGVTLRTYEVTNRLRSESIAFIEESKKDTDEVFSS
Method in brief: (§1)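 Transiently transfected cells plated at 5e5 cells/ml; compounds added immediately by pin transfer. Incubated 24 h with compound, then activated by ionophore (0.8 µM final). Fluorescence (ex 360/em 425 nm) read after raising pH with NaOH (0.12 N final). Values are mean of three experiments with SD. At 100 µM, <50% inhibition is reported as >100.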

Nitric oxide synthase 3 = biological target: T3, Nitric oxide synthase 3 (Homo sapiens, UniProt P29474); assay: Inhibition of human eNOS expressed in HEK293 cells assessed as inhibition A23187-induced nitric oxide production incubated for 24 hrs measured after 18 hrs of A23187 challenge by 2,3-diaminonaphthalene assay; format: cell-based; method in brief: as §1
T3 sequence (P29474 whole entry): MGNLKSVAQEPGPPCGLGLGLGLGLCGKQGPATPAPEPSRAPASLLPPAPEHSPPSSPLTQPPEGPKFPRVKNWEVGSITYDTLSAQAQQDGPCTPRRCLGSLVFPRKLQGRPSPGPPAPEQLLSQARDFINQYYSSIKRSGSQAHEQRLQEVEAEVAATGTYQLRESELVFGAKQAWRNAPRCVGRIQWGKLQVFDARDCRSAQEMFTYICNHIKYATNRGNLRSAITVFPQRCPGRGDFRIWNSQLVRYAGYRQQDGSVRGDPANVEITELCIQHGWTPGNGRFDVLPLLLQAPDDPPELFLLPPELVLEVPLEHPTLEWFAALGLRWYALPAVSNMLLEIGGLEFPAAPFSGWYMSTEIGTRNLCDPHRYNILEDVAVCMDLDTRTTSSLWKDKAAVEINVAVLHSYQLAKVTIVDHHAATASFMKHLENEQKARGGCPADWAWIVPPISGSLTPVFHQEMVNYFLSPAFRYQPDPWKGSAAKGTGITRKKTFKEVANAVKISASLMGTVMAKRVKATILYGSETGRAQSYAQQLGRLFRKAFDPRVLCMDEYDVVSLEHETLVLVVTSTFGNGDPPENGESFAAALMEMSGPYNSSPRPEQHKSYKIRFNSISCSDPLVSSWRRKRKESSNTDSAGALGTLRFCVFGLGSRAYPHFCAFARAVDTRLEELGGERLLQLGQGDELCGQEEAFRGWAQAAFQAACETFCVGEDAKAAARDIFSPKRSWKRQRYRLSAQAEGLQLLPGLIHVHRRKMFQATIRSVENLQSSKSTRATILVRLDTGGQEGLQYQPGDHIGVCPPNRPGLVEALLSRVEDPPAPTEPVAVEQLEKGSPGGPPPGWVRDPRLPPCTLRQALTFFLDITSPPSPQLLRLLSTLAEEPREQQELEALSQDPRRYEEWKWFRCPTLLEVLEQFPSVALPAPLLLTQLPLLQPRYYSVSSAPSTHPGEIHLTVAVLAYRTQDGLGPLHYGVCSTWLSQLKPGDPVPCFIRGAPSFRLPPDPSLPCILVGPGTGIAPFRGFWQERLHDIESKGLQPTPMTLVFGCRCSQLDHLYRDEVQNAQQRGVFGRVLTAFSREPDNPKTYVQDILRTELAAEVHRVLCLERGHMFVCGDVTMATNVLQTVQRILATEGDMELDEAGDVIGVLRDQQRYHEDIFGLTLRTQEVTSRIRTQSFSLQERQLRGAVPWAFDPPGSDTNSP

[3] = biological target: T4, Nitric oxide synthase, inducible (Mus musculus) (UniProt P29477); assay: Inhibition of IFN-gamma/LPS-induced iNOS dimerization in mouse RAW264.7 cells by Western blot analysis; format: cell-based
T4 sequence (whole entry): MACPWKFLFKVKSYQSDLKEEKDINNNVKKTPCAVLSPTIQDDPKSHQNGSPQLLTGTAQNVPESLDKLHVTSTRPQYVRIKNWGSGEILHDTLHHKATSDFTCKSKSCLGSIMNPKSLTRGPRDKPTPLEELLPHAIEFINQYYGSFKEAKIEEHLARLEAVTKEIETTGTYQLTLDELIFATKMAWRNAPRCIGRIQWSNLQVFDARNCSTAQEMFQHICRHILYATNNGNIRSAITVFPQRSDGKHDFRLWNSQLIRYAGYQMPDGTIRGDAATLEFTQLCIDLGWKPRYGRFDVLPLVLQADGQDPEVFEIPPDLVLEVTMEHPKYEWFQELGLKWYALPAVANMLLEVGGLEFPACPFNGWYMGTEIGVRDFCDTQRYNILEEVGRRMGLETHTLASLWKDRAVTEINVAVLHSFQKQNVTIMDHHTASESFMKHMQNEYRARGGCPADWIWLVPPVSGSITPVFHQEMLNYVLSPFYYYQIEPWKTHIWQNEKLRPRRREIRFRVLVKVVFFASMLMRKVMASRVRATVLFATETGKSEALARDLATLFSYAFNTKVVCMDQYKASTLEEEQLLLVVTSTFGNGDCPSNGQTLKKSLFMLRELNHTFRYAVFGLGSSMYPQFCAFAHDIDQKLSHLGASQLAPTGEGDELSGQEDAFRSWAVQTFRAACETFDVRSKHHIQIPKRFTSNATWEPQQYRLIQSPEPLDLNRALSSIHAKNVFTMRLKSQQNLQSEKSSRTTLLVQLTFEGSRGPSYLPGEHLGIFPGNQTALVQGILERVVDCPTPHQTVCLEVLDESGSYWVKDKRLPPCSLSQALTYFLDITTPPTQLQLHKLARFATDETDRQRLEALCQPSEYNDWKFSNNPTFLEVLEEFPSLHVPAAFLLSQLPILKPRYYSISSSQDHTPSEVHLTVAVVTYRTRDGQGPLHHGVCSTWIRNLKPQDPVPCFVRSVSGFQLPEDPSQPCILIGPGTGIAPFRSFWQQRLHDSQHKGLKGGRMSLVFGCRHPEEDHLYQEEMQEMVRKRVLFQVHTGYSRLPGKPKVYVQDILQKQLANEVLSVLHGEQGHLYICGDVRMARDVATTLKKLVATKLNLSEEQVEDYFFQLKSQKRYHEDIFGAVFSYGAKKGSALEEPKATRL
Method in brief: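 RAW 264.7 cells seeded at 1.8 × 10⁶ cells/well and incubated 5 h. Then stimulated overnight with murine IFN-γ (100 U/mL final) and LPS (2 µg/mL final) plus 10 µM compound or vehicle (0.1% DMSO final). Lysates protein-normalized, run on 4–20% Tris–glycine gel under low-temperature SDS–PAGE in a cold room. Blotted with mouse anti-iNOS, read by infrared imaging.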

[4] = biological target: T1, Nitric oxide synthase, inducible; assay: Inhibition of human iNOS expressed in human HEK293 cells assessed as nitrite accumulation after 18 hrs by 2,3-diaminonapthalene assay; format: cell-based
Method in brief: as §1, with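 “18” for “24”, “for nitrite accumulation.” for “with compound, then activated by ionophore (0.8 µM final).”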

Rattus norvegicus [5] = assay: Antiinflammatory activity in po dosed Lewis rat endotoxemia model assessed as inhibition of LPS-induced plasma nitrate accumulation after 6 hrs; format: functional
Rattus norvegicus [6] = assay: Antiinflammatory activity in Lewis rat assessed as inhibition of carrageenan-induced thermal hyperalgesia at 3 to 30 mg/kg, po administered 15 mins before carrageenan challenge measured after 5 hrs; format: functional, organism-based
Nitric oxide synthase 1 [7] = biological target: T2, Nitric oxide synthase 1; assay: Inhibition of human nNOS expressed in HEK293 cells assessed as inhibition ionomycin-induced nitric oxide production at 100 uM incubated for 24 hrs measured after 18 hrs of ionomycin challenge by 2,3-diaminonaphthalene assay; format: cell-based; method in brief: as §1
Rattus norvegicus [8] = assay: Antiinflammatory activity in Lewis rat assessed as inhibition of carrageenan-induced edema at 3 to 30 mg/kg, po administered 15 mins before carrageenan challenge measured after 5 hrs; format: functional, organism-based
[9] = biological target: T5, Nitric oxide synthase 3 (Homo sapiens) (UniProt P29474); assay: Inhibition of human eNOS expressed in HEK293 cells assessed as inhibition A23187-induced nitric oxide production at 100 uM incubated for 24 hrs measured after 18 hrs of A23187 challenge by 2,3-diaminonaphthalene assay; format: cell-based; method in brief: as §1
T5 sequence (whole entry): T3 sequence (P29474 whole entry)

Rattus norvegicus [10] = assay: Analgesic activity in po dosed Lewis rat post operative brennan model assessed as incison-induced paw weight bearing response after 30 to 120 mins; format: functional, organism-based
[11] = biological target: T1, Nitric oxide synthase, inducible; assay: Inhibition of human iNOS expressed in human HEK293 cells assessed as nitrite accumulation at 100 uM after 18 hrs by 2,3-diaminonapthalene assay; format: cell-based
Method in brief: as §1, with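 “18” for “24”, “for nitrite accumulation.” for “with compound, then activated by ionophore (0.8 µM final).”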

T1 sequence (P35228 whole entry): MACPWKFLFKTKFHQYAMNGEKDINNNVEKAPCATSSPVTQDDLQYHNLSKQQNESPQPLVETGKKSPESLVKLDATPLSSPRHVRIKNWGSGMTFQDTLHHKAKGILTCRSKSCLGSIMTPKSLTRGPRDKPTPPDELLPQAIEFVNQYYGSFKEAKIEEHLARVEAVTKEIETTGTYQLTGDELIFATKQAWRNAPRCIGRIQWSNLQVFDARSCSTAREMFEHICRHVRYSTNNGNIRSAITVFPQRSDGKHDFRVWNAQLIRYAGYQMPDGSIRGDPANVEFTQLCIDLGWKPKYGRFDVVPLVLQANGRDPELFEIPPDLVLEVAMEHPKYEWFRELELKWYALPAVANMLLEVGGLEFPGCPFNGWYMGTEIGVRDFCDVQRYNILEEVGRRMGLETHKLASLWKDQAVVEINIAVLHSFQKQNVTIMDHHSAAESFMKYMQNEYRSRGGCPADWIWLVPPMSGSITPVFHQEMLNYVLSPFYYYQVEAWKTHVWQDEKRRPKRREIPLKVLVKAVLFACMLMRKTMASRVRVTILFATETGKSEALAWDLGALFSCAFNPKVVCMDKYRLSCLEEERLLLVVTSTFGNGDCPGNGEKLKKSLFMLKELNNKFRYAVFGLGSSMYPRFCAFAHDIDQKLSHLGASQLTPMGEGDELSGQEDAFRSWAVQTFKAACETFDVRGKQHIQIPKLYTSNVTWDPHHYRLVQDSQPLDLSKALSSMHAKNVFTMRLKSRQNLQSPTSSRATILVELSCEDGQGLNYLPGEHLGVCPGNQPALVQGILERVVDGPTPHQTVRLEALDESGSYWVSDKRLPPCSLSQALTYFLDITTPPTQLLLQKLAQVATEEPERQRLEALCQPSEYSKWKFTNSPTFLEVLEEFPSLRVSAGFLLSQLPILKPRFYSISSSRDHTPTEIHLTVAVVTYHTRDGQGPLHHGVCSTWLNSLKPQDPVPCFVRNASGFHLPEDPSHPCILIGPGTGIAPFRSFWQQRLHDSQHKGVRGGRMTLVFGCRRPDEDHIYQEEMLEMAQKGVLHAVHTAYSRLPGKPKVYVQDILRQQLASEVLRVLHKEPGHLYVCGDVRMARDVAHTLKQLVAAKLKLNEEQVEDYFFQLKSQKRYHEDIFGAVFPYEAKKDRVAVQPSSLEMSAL

SMILES | IC50 [1] [µM] | EC50 (Nitric oxide synthase 1 [2]) [µM] | EC50 (Nitric oxide synthase 3) [µM] | inhibition [3] | EC50 [4] [µM] | ED50 (Rattus norvegicus [5]) [mg/kg] | inhibition (Rattus norvegicus [6]) | inhibition (Nitric oxide synthase 1 [7]) [%] | inhibition (Rattus norvegicus [8]) | inhibition [9] [%] | Activity (Rattus norvegicus [10]) | inhibition [11] [%]
CN(CCCNCc1ccc2c(c1)OCO2)c1nc(-n2ccnc2)ns1 [KD7040] | 0.007 | 17.3 | > 100 | Active | 0.008 |  |  |  |  |  |  | 
Cc1cc(N(C)CCCNCc2ccc3c(c2)OCO3)nc(-n2ccnc2)n1 | 0.01 |  |  | Active |  |  |  |  |  |  |  | 
Cc1cc(C(C)(C)NCCNCc2ccc3c(c2)OCO3)nc(-n2ccnc2)n1 |  | > 100 | > 100 |  | 2.3 | 9.3 | Active | < 50 | Active | < 50 | Active | 
Cc1cc(N(C)CCCNCc2ccc3c(c2)OCO3)nc(-n2cccc2)n1 | > 100 |  |  | inactive |  |  |  |  |  |  |  | 
CN(CCCNCc1ccccc1)c1nc(-n2ccnc2)ns1 | > 100 | > 100 | > 100 | Active | > 100 |  |  | < 50 |  | < 50 |  | < 50
